This note sets out measurements from ChEMBL document CHEMBL1145441, “Synthesis and anti-HIV activity of new metabolically stable alkenyldiarylmethane non-nucleoside reverse transcriptase inhibitors incorporating N-methoxy imidoyl halide and 1,2,4-oxadiazole systems” (J Med Chem, 2007).

Calls of active or inactive are those of the source.

A short description of series [1]: Metabolic stability in rat plasma. It is filed as ADME, cell-free. The method in brief: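 Hydrolytic stability in rat plasma in vitro, with 1,1-diphenylethylene or benzophenone as internal standard; samples followed by HPLC; half-life reported in minutes as mean ± SD of at least two separate experiments.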
The nature of series [2]: Cytotoxicity against mock-infected CEM-SS cells. The series is classed as cell-based. Conditions: human. In short, it runs like this: (§1)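 Mock-infected CEM-SS or MT-4 cells; CC50 defined as 50% cytotoxic concentration; means of at least two separate experiments.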
The target of series [3] is Human immunodeficiency virus type 1 reverse transcriptase (Human immunodeficiency virus 1, UniProt Q72547). Put plainly: Inhibition of HIV1 recombinant reverse transcriptase.
A short description of series [4]: Cytotoxicity against mock-infected MT4 cells. The note with it: human. The series is classed as cell-based. The method in brief:
as §1

In series [5] the test system is Human immunodeficiency virus 2. Put plainly: Antiviral activity against HIV2 ROD in MT4 cells by MTT assay. The series is classed as functional, organism-based. The method in brief: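 HIV-2 strain ROD infection of MT-4 cells; MTT cytoprotection read-out; EC50 is the 50% effective concentration against virus-induced cytopathicity; mean values from at least two separate experiments.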
For orientation: Formazan colour is commonly taken as a measure of viable cells.

In series [6] the test system is Human immunodeficiency virus 1. Put plainly: Antiviral activity against HIV1 RF in CEM-SS cells by XTT assay. It is filed as functional, organism-based. Conditions: for EC50: Human immunodeficiency virus 1, RF. The method in brief:
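HIV-1 RF infection of CEM-SS cells, with protection scored by XTT cytoprotection assay; EC50 defined as 50% effective concentration for inhibiting cytopathicity; means of at least two separate experiments.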

The test system of series [7] is Human immunodeficiency virus 1. Put plainly: Antiviral activity against HIV1 3B in MT4 cells by MTT assay. Conditions: for EC50: Human immunodeficiency virus 1, 3B. It is filed as functional, organism-based. The method in brief:
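Cytoprotection read-out by MTT in MT-4 cells infected with HIV-1 strain IIIB; EC50 taken as the concentration giving 50% inhibition of viral cytopathicity; means of at least two separate experiments.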

As for `COC(=O)CCC/C=C(\c1cc(C)c(OC)c(C(=O)OC)c1)c1cc(C)c2oc(=O)n(C)c2c1`, the half-life in series [1] was 0.0217 h. Besides, the CC50 in series [2] was found to be 5.1 µM; in series [4] it was 16.9 µM. For the same compound, the IC50 in series [3] amounted to 0.02 µM. The outcome in series [5] was inactive. In series [6], the half-maximal effective concentration (EC50) worked out at 0.02 µM.
`COC(=O)CCCC=C(c1cc(C)c(OC)c(C(=O)OC)c1)c1cc(C)c(OC)c(C(=O)OC)c1`: the half-life in series [1] was 0.0127 h. The half-maximal cytotoxic concentration (CC50) in series [2] stood at 6 µM; in series [4], 6.1 µM. Besides, the IC50 in series [3] is 1 µM. Further, the outcome in series [5] was inactive. In series [6], this compound gave a half-maximal effective concentration (EC50) of 0.25 µM.
For the compound `CO/N=C(\F)c1cc(/C(=C\CCCc2nc(C)no2)c2cc(C)c3oc(=O)n(C)c3c2)cc(C)c1OC`, the half-life in series [1] is 60.7 h. Moreover, the values for the cytotoxic concentration (CC50) in series [2] and in series [4] were 2.9 µM and 12.4 µM, respectively. In series [3], the IC50 was 0.67 µM. Besides, the EC50 was 0.24 µM in series [7] and 0.7 µM in series [6]. The result in series [5] was inactive.
In the case of `CO/N=C(\Br)CCC/C=C(\c1cc(C)c(OC)c(/C(Br)=N/OC)c1)c1cc(C)c2oc(=O)n(C)c2c1`, the half-life in series [1] came out at 2.6 h. For the same compound, the CC50 was 2.1 µM in series [2] and 13.3 µM in series [4]. Also, the 50% inhibitory concentration (IC50) in series [3] was 0.85 µM. In series [7], this compound came in with an EC50 of 6.3 µM. The outcome in series [5] and in series [6] was inactive.
With `CONC(=O)c1cc(/C(=C\CCCC(=O)OC(C)(C)C)c2cc(C)c3oc(=O)n(C)c3c2)cc(C)c1OC`, the CC50 was determined as 5.2 µM in series [2] and 16.8 µM in series [4]. For the same compound, the IC50 in series [3] was more than 100 µM. For the same compound, the outcome in series [7], in series [5] and in series [6] was inactive.
`CO/N=C(\F)c1cc(/C(=C\CCCC(=O)OC)c2cc(C)c3oc(=O)n(C)c3c2)cc(C)c1OC` had a half-life in series [1] of 0.153 h. Besides, the CC50 worked out at 3.9 µM in series [2] and 21 µM in series [4]. For the same compound, the half-inhibitory concentration (IC50) in series [3] came to 0.55 µM. Besides, the 50% effective concentration (EC50) in series [7] was 0.29 µM; in series [6], 0.5 µM. Besides, the result in series [5] was inactive.
For the compound `CONC(=O)CCC/C=C(\c1cc(C)c(OC)c(C(=O)NOC)c1)c1cc(C)c2oc(=O)n(C)c2c1`, the cytotoxic concentration (CC50) is 5.4 µM in series [2] and 18.4 µM in series [4]. Further, the IC50 in series [3] was more than 100 µM. Moreover, the result in series [7], in series [5] and in series [6] was inactive.
`CO/N=C(\Cl)CCC/C=C(\c1cc(C)c(OC)c(/C(Cl)=N/OC)c1)c1cc(C)c2oc(=O)n(C)c2c1`: the half-life in series [1] came out at 82.8 h. In addition, the figures for the CC50 in series [2] and in series [4] were 1.3 µM and 3.9 µM, respectively. Besides, the concentration for half-maximal inhibition (IC50) in series [3] was 0.6 µM. The outcome in series [5] and in series [6] was inactive.

One may read the half-life as the time in which the quantity being followed falls by half. One may read the CC50 as the concentration that lowers cell viability or growth by half. A lower CC50 goes with greater toxicity to the cells. In general, IC50 refers to the concentration that gives 50% inhibition. The EC50 is the concentration that produces a half-maximal response. Read a low EC50 as an effect from little substance.
